Measurements as given in ChEMBL document CHEMBL4229342, “Synthesis of novel proxyphylline derivatives with dual Anti-Candida albicans and anticancer activity” (Eur J Med Chem, 2018).

What was measured:
Assay type in all cases: functional
MCF7 [1] = test: Antiproliferative activity against human MCF7 cells assessed as cell viability at 100 uM after 72 hrs by MTT assay; conditions: MCF7, 72 h, read-out: Activity
Outline: (§1)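 MTT viability assay in CCRF-CEM and MCF-7 cells after 72 h exposure at 25, 50, 100 and 200 µM. Results are relative to control cells without inhibitor in 0.5% DMSO. Done in triplicate; values are means ± SD of three independent experiments.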

Candida albicans [2] = test: Growth inhibition of Candida albicans ATCC 90028 at 8 ug/ml incubated for 4 hrs at 35 degC by broth microdilution method relative to control; conditions: ATCC 90028, 4 h, read-out: GI
Candida albicans [3] = test: Growth inhibition of Candida albicans ATCC 90028 at 2 ug/ml incubated for 18 hrs at 35 degC by broth microdilution method relative to control; conditions: ATCC 90028, 18 h, read-out: GI
Candida albicans [4] = test: Growth inhibition of Candida albicans ATCC 90028 at 8 ug/ml incubated for 18 hrs at 35 degC by broth microdilution method relative to control; conditions: ATCC 90028, 18 h, read-out: GI
Candida albicans [5] = test: Growth inhibition of Candida albicans ATCC 90028 at 0.125 ug/ml incubated for 4 hrs at 35 degC by broth microdilution method relative to control; conditions: ATCC 90028, 4 h, read-out: GI
Candida albicans [6] = test: Growth inhibition of Candida albicans ATCC 90028 at 0.5 ug/ml incubated for 4 hrs at 35 degC by broth microdilution method relative to control; conditions: ATCC 90028, 4 h, read-out: GI
Candida albicans [7] = test: Growth inhibition of Candida albicans ATCC 90028 at 16 ug/ml incubated for 48 hrs at 35 degC by broth microdilution method relative to control; conditions: ATCC 90028, 48 h, read-out: GI
Candida albicans [8] = test: Growth inhibition of Candida albicans ATCC 90028 at 0.0313 ug/ml incubated for 4 hrs at 35 degC by broth microdilution method relative to control; conditions: ATCC 90028, 4 h, read-out: GI
Candida albicans [9] = test: Growth inhibition of Candida albicans ATCC 90028 at 4 ug/ml incubated for 18 hrs at 35 degC by broth microdilution method relative to control; conditions: ATCC 90028, 18 h, read-out: GI
CCRF-CEM [10] = test: Antiproliferative activity against human CCRF-CEM cells assessed as cell viability at 100 uM after 72 hrs by MTT assay; conditions: read-out: Activity; outline: as §1
Candida albicans [11] = test: Fungicidal activity against Candida albicans ATCC 90028 assessed as log reduction in cell viability at 16 ug/ml after 48 hrs at 35 degC
Outline: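 MFC assay on C. albicans ATCC 90028 following M27-A3, at the molar equivalent of 16 µg/mL. CFU of treated cells were compared with CFU of the untreated inoculum. Activity is given as lg R = lg CFU/mL control − lg CFU/mL treated, and lg R ≥3 was defined as fungicidal. Values are means of two independent experiments.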

CCRF-CEM [12] = test: Antiproliferative activity against human CCRF-CEM cells assessed as cell viability at 25 uM after 72 hrs by MTT assay; conditions: read-out: Activity; outline: as §1
Candida albicans [13] = test: Growth inhibition of Candida albicans ATCC 90028 at 0.25 ug/ml incubated for 18 hrs at 35 degC by broth microdilution method relative to control; conditions: ATCC 90028, 18 h, read-out: GI
CCRF-CEM [14] = test: Antiproliferative activity against human CCRF-CEM cells assessed as cell viability at 200 uM after 72 hrs by MTT assay; conditions: read-out: Activity; outline: as §1
Candida albicans [15] = test: Growth inhibition of Candida albicans ATCC 90028 at 0.125 ug/ml incubated for 18 hrs at 35 degC by broth microdilution method relative to control; conditions: ATCC 90028, 18 h, read-out: GI
Candida albicans [16] = test: Growth inhibition of Candida albicans ATCC 90028 at 1 ug/ml incubated for 18 hrs at 35 degC by broth microdilution method relative to control; conditions: ATCC 90028, 18 h, read-out: GI
Candida albicans [17] = test: Growth inhibition of Candida albicans ATCC 90028 at 0.25 ug/ml incubated for 4 hrs at 35 degC by broth microdilution method relative to control; conditions: ATCC 90028, 4 h, read-out: GI
MCF7 [18] = test: Antiproliferative activity against human MCF7 cells assessed as cell viability at 200 uM after 72 hrs by MTT assay; conditions: MCF7, 72 h, read-out: Activity; outline: as §1
Candida albicans [19] = test: Growth inhibition of Candida albicans ATCC 90028 at 0.0625 ug/ml incubated for 4 hrs at 35 degC by broth microdilution method relative to control; conditions: ATCC 90028, 4 h, read-out: GI
CCRF-CEM [20] = test: Antiproliferative activity against human CCRF-CEM cells assessed as cell viability at 50 uM after 72 hrs by MTT assay; conditions: read-out: Activity; outline: as §1
MCF7 [21] = test: Antiproliferative activity against human MCF7 cells assessed as cell viability at 50 uM after 72 hrs by MTT assay; conditions: MCF7, 72 h, read-out: Activity; outline: as §1
Candida albicans [22] = test: Growth inhibition of Candida albicans ATCC 90028 at 0.0313 ug/ml incubated for 18 hrs at 35 degC by broth microdilution method relative to control; conditions: ATCC 90028, 18 h, read-out: GI
Candida albicans [23] = test: Growth inhibition of Candida albicans ATCC 90028 at 0.0625 ug/ml incubated for 18 hrs at 35 degC by broth microdilution method relative to control; conditions: ATCC 90028, 18 h, read-out: GI
Candida albicans [24] = test: Growth inhibition of Candida albicans ATCC 90028 at 0.5 ug/ml incubated for 18 hrs at 35 degC by broth microdilution method relative to control; conditions: ATCC 90028, 18 h, read-out: GI
Candida albicans [25] = test: Growth inhibition of Candida albicans ATCC 90028 at 16 ug/ml incubated for 18 hrs at 35 degC by broth microdilution method relative to control; conditions: ATCC 90028, 18 h, read-out: GI
Candida albicans [26] = test: Growth inhibition of Candida albicans ATCC 90028 at 8 ug/ml incubated for 48 hrs at 35 degC by broth microdilution method relative to control; conditions: ATCC 90028, 48 h, read-out: GI
Candida albicans [27] = test: Growth inhibition of Candida albicans ATCC 90028 at 2 ug/ml incubated for 4 hrs at 35 degC by broth microdilution method relative to control; conditions: ATCC 90028, 4 h, read-out: GI
Candida albicans [28] = test: Growth inhibition of Candida albicans ATCC 90028 at 1 ug/ml incubated for 4 hrs at 35 degC by broth microdilution method relative to control; conditions: ATCC 90028, 4 h, read-out: GI
MCF7 [29] = test: Antiproliferative activity against human MCF7 cells assessed as cell viability at 25 uM after 72 hrs by MTT assay; conditions: MCF7, 72 h, read-out: Activity; outline: as §1

| Compound | viability at 100 µM (MCF7 [1]) [%] | inhibition of growth at 2 µg/mL (Candida albicans [3]) [%] | inhibition of growth at 8 µg/mL (Candida albicans [4]) [%] | inhibition of growth at 0.5 µg/mL (Candida albicans [6]) [%] | inhibition of growth at 16 µg/mL (Candida albicans [7]) [%] | inhibition of growth at 0.0313 µg/mL (Candida albicans [8]) [%] | inhibition of growth at 4 µg/mL (Candida albicans [9]) [%] | viability at 100 µM (CCRF-CEM [10]) [%] | log(activity) (Candida albicans [11]) | viability at 25 µM (CCRF-CEM [12]) [%] | inhibition of growth at 0.25 µg/mL (Candida albicans [13]) [%] | viability at 200 µM (CCRF-CEM [14]) [%] | inhibition of growth at 0.125 µg/mL (Candida albicans [15]) [%] | inhibition of growth at 1 µg/mL (Candida albicans [16]) [%] | inhibition of growth at 0.25 µg/mL (Candida albicans [17]) [%] | viability at 200 µM (MCF7 [18]) [%] | inhibition of growth at 0.0625 µg/mL (Candida albicans [19]) [%] | viability at 50 µM (CCRF-CEM [20]) [%] | viability at 50 µM (MCF7 [21]) [%] | viability at 25 µM (MCF7 [29]) [%] | other results |
| --- | --- | --- | --- | --- | --- | --- | --- | --- | --- | --- | --- | --- | --- | --- | --- | --- | --- | --- | --- | --- | --- |
| COC(C(=O)OC(C)Cn1cnc2c1c(=O)n(C)c(=O)n2C)c1ccc2ccccc2c1 (configuration not stated) | 83.7 | 99 | 99 | 99.1 | 99 | 99.1 | 99 | 27.6 | 0.4 | 84.7 | 99 | 15 | 99.1 | 99.1 | 99.1 | 68.8 | 99.1 | 28.2 | 86.3 | 93.5 | inhibition of growth at 8 µg/mL (Candida albicans [2]): 99%; inhibition of growth at 0.125 µg/mL (Candida albicans [5]): 99%; inhibition of growth at 0.0313 µg/mL (Candida albicans [22]): 99%; inhibition of growth at 0.0625 µg/mL (Candida albicans [23]): 99.1%; inhibition of growth at 0.5 µg/mL (Candida albicans [24]): 99.2%; inhibition of growth at 16 µg/mL (Candida albicans [25]): 99.2%; inhibition of growth at 8 µg/mL (Candida albicans [26]): 99%; inhibition of growth at 2 µg/mL (Candida albicans [27]): 99.1%; inhibition of growth at 1 µg/mL (Candida albicans [28]): 99% |
| CC(Cn1cnc2c1c(=O)n(C)c(=O)n2C)OC(=O)N1c2ccccc2Sc2ccccc21 (configuration not stated) | 73.4 | 99.8 | 99.7 | 99.5 | 99.2 | 99.3 | 99.9 | 33.8 | 0.3 | 105 | 100 | 47.1 | 99.9 | 99.8 | 99.5 | 37 | 99.2 | 77.4 | 89.9 | 90.5 | inhibition of growth at 8 µg/mL (Candida albicans [2]): 99.5%; inhibition of growth at 0.125 µg/mL (Candida albicans [5]): 99.2%; inhibition of growth at 0.0313 µg/mL (Candida albicans [22]): 100%; inhibition of growth at 0.0625 µg/mL (Candida albicans [23]): 99.9%; inhibition of growth at 0.5 µg/mL (Candida albicans [24]): 99.8%; inhibition of growth at 16 µg/mL (Candida albicans [25]): 100%; inhibition of growth at 8 µg/mL (Candida albicans [26]): 99.2%; inhibition of growth at 2 µg/mL (Candida albicans [27]): 99.2%; inhibition of growth at 1 µg/mL (Candida albicans [28]): 99% |
| CC(Cn1cnc2c1c(=O)n(C)c(=O)n2C)OC(=O)CC(=O)c1ccccc1 (configuration not stated) | 79.3 | 99.3 | 99.8 | 99 | 99 | 99.1 | 99.2 | 65.6 | 0.7 | 85.1 | 99.1 | 38.5 | 99.2 | 99.3 | 99 | 81.8 | 99.1 | 88.1 | 79.8 | 91.3 | inhibition of growth at 8 µg/mL (Candida albicans [2]): 99.1%; inhibition of growth at 0.125 µg/mL (Candida albicans [5]): 99%; inhibition of growth at 0.0313 µg/mL (Candida albicans [22]): 99.2%; inhibition of growth at 0.0625 µg/mL (Candida albicans [23]): 99.2%; inhibition of growth at 0.5 µg/mL (Candida albicans [24]): 99.1%; inhibition of growth at 16 µg/mL (Candida albicans [25]): 99.7%; inhibition of growth at 8 µg/mL (Candida albicans [26]): 99%; inhibition of growth at 2 µg/mL (Candida albicans [27]): 99.1%; inhibition of growth at 1 µg/mL (Candida albicans [28]): 99.1% |
| Cc1ccc(C(=O)CC(=O)OC(C)Cn2cnc3c2c(=O)n(C)c(=O)n3C)cc1 (configuration not stated) | 86.6 | 100 | 100 | 99.2 | 99.1 | 99.8 | 100 | 67.3 | 0.5 | 89.5 | 100 | 31.6 | 100 | 100 | 99.2 | 82.7 | 99.3 | 74.2 | 82.2 | 89 | inhibition of growth at 0.0313 µg/mL (Candida albicans [22]): 100%; inhibition of growth at 0.0625 µg/mL (Candida albicans [23]): 99.8%; inhibition of growth at 0.5 µg/mL (Candida albicans [24]): 99.8%; inhibition of growth at 16 µg/mL (Candida albicans [25]): 100%; inhibition of growth at 8 µg/mL (Candida albicans [26]): 99.3%; inhibition of growth at 2 µg/mL (Candida albicans [27]): 99.2%; inhibition of growth at 1 µg/mL (Candida albicans [28]): 99.2% |
| Brc1c(Br)c(Br)c2[nH]cnc2c1Br | 9 |  |  |  |  |  |  | 0 |  | 6.3 |  | 0 |  |  |  | 1.7 |  | 0 | 24.6 | 19.6 |  |
